Several values for one entry are separate records, joined by “and”; a condition that tells them apart may be missing. Equal values may be shown once.
System: U2OS
Assay: Multiplex assay against U2OS
Assay type: toxicity, cell-based
Settings: human
Summary of the method: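 Live cells carried four stains from seeding: Hoechst33342, BioTracker Green Microtubule Cytoskeleton Dye, MitoTracker Red and Annexin V Alexa Fluor 680. They were imaged on a CQ1 microscope at 37°C and 5% CO2 after compound addition. Using CellPathfinder machine-learning gating, cells were split into Hoechst high-intensity objects or normal cells, normal cells into healthy, pyknosed or fragmented nuclei, and pyknosed cells into mitotic or apoptotic; tubulin, mitochondrial-mass and membrane-permeability phenotypes are per cents of healthy-nucleus cells.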

[1] = 12 h, 1 µM, compound concentration 1 uM
[2] = 12 h, 10 µM, compound concentration 10 uM
[3] = 24 h, 1 µM, compound concentration 1 uM
[4] = 24 h, 10 µM, compound concentration 10 uM
[5] = 48 h, 1 µM, compound concentration 1 uM
[6] = 48 h, 10 µM, compound concentration 10 uM

## Oc1c(CN2CCN(c3ccccn3)CC2)cc(Cl)c2cccnc12
[1]
  Population Apoptotic (%): 95% and 100%
  Population Fragmented Nuclei (%): 24% and 16%
  Population Healthy Nuclei (%): 64% and 78%
  Population Hoechst High Intensity Objects (%): 1%
  Population Membrane Permeable-Phenotype (%): 3% and 13%
  Population Mitochondria Different-Phenotype (%): 1% and 4%
  Population Mitotic Cells (%): 4% and 0%
  Population Normal (%): 98%
  Population Pyknosed Nuclei (%): 10% and 5%
  Population Tubulin-Different-Phenotype (%): 2% and 8%
  Total Cell Count: 237 and 93
[2]
  Population Apoptotic (%): 84% and 87%
  Population Fragmented Nuclei (%): 31% and 18%
  Population Healthy Nuclei (%): 56% and 68%
  Population Hoechst High Intensity Objects (%): 2% and 1%
  Population Membrane Permeable-Phenotype (%): 12% and 6%
  Population Mitochondria Different-Phenotype (%): 28% and 35%
  Population Mitotic Cells (%): 15% and 12%
  Population Normal (%): 97% and 98%
  Population Pyknosed Nuclei (%): 11% and 13%
  Population Tubulin-Different-Phenotype (%): 8% and 11%
  Total Cell Count: 229 and 118
[3]
  Population Apoptotic (%): 88% and 100%
  Population Healthy Nuclei (%): 64% and 87%
  Population Hoechst High Intensity Objects (%): 1%
  Population Membrane Permeable-Phenotype (%): 3% and 9%
  Population Mitochondria Different-Phenotype (%): 2% and 3%
  Population Mitotic Cells (%): 11% and 0%
  Population Normal (%): 98%
  Population Pyknosed Nuclei (%): 6% and 5%
  Population Tubulin-Different-Phenotype (%): 2% and 7%
  Total Cell Count: 270 and 97
[4]
  Population Apoptotic (%): 90% and 100%
  Population Fragmented Nuclei (%): 27% and 29%
  Population Healthy Nuclei (%): 63% and 58%
  Population Hoechst High Intensity Objects (%): 4% and 3%
  Population Membrane Permeable-Phenotype (%): 10% and 9%
  Population Mitochondria Different-Phenotype (%): 14% and 40%
  Population Mitotic Cells (%): 9% and 0%
  Population Normal (%): 95% and 96%
  Population Pyknosed Nuclei (%): 9% and 12%
  Population Tubulin-Different-Phenotype (%): 7% and 6%
  Total Cell Count: 238 and 127
[5]
  Population Apoptotic (%): 94% and 87%
  Population Fragmented Nuclei (%): 25% and 14%
  Population Healthy Nuclei (%): 67% and 77%
  Population Hoechst High Intensity Objects (%): 3% and 1%
  Population Membrane Permeable-Phenotype (%): 6% and 7%
  Population Mitochondria Different-Phenotype (%): 3% and 1%
  Population Mitotic Cells (%): 5% and 12%
  Population Normal (%): 96% and 98%
  Population Pyknosed Nuclei (%): 7%
  Population Tubulin-Different-Phenotype (%): 3% and 5%
  Total Cell Count: 276 and 111
[6]
  Population Apoptotic (%): 96% and 100%
  Population Fragmented Nuclei (%): 32% and 38%
  Population Healthy Nuclei (%): 57% and 42%
  Population Hoechst High Intensity Objects (%): 2% and 4%
  Population Membrane Permeable-Phenotype (%): 11% and 12%
  Population Mitochondria Different-Phenotype (%): 19% and 41%
  Population Mitotic Cells (%): 3% and 0%
  Population Normal (%): 97% and 95%
  Population Pyknosed Nuclei (%): 10% and 19%
  Population Tubulin-Different-Phenotype (%): 7% and 8%
  Total Cell Count: 275 and 144

## COc1cc(OC2CCN(C(C)=O)CC2)ccc1C(=O)N1CCC(N2C(=O)OCc3ccccc32)CC1
[1]
  Population Apoptotic (%): 50% and 66%
  Population Fragmented Nuclei (%): 22% and 20%
  Population Healthy Nuclei (%): 67% and 69%
  Population Hoechst High Intensity Objects (%): 0%
  Population Membrane Permeable-Phenotype (%): 5% and 11%
  Population Mitochondria Different-Phenotype (%): 3% and 7%
  Population Mitotic Cells (%): 50% and 33%
  Population Normal (%): 99%
  Population Pyknosed Nuclei (%): 9%
  Population Tubulin-Different-Phenotype (%): 3% and 8%
  Total Cell Count: 233 and 130
[2]
  Population Apoptotic (%): 72% and 87%
  Population Fragmented Nuclei (%): 23% and 13%
  Population Healthy Nuclei (%): 62% and 77%
  Population Hoechst High Intensity Objects (%): 6% and 1%
  Population Membrane Permeable-Phenotype (%): 18% and 21%
  Population Mitochondria Different-Phenotype (%): 6% and 10%
  Population Mitotic Cells (%): 27% and 12%
  Population Normal (%): 93% and 98%
  Population Pyknosed Nuclei (%): 13% and 9%
  Population Tubulin-Different-Phenotype (%): 12% and 13%
  Total Cell Count: 228 and 85
[3]
  Population Apoptotic (%): 82% and 76%
  Population Fragmented Nuclei (%): 20% and 22%
  Population Healthy Nuclei (%): 71% and 68%
  Population Hoechst High Intensity Objects (%): 1%
  Population Membrane Permeable-Phenotype (%): 3% and 7%
  Population Mitochondria Different-Phenotype (%): 2% and 5%
  Population Mitotic Cells (%): 17% and 23%
  Population Normal (%): 98%
  Population Pyknosed Nuclei (%): 8%
  Population Tubulin-Different-Phenotype (%): 2% and 3%
  Total Cell Count: 288 and 163
[4]
  Population Apoptotic (%): 81% and 71%
  Population Fragmented Nuclei (%): 21% and 12%
  Population Healthy Nuclei (%): 60% and 80%
  Population Hoechst High Intensity Objects (%): 5% and 2%
  Population Membrane Permeable-Phenotype (%): 9% and 10%
  Population Mitochondria Different-Phenotype (%): 9% and 3%
  Population Mitotic Cells (%): 18% and 28%
  Population Normal (%): 94% and 97%
  Population Pyknosed Nuclei (%): 18% and 7%
  Population Tubulin-Different-Phenotype (%): 4% and 6%
  Total Cell Count: 250 and 99
[5]
  Population Apoptotic (%): 80% and 65%
  Population Fragmented Nuclei (%): 17% and 23%
  Population Healthy Nuclei (%): 77% and 66%
  Population Hoechst High Intensity Objects (%): 3%
  Population Membrane Permeable-Phenotype (%): 3% and 10%
  Population Mitochondria Different-Phenotype (%): 1% and 5%
  Population Mitotic Cells (%): 19% and 35%
  Population Normal (%): 96%
  Population Pyknosed Nuclei (%): 5% and 9%
  Population Tubulin-Different-Phenotype (%): 2% and 4%
  Total Cell Count: 388 and 213
[6]
  Population Apoptotic (%): 81% and 100%
  Population Fragmented Nuclei (%): 19% and 17%
  Population Healthy Nuclei (%): 66% and 78%
  Population Hoechst High Intensity Objects (%): 5% and 1%
  Population Membrane Permeable-Phenotype (%): 5% and 14%
  Population Mitochondria Different-Phenotype (%): 4% and 6%
  Population Mitotic Cells (%): 18% and 0%
  Population Normal (%): 95% and 98%
  Population Tubulin-Different-Phenotype (%): 3% and 8%
  Total Cell Count: 320 and 130
